ChEMBL document CHEMBL3108713, “Identification of ML251, a Potent Inhibitor of T. brucei and T. cruzi Phosphofructokinase” (ACS Med Chem Lett, 2014)
In brackets after ≈: the same amount, converted by molar mass. Activity calls are given as the source filed them. No cut-off for these calls is given here.

Legend:
[1] = target: T1, ATP-dependent 6-phosphofructokinase (Trypanosoma brucei, UniProt O15648); assay: Inhibition of Trypanosoma brucei PFK-mediated ADP production using ATP/fructose-6-phosphate as substrate by luciferase based luminescence assay
T1 sequence (O15648 whole entry): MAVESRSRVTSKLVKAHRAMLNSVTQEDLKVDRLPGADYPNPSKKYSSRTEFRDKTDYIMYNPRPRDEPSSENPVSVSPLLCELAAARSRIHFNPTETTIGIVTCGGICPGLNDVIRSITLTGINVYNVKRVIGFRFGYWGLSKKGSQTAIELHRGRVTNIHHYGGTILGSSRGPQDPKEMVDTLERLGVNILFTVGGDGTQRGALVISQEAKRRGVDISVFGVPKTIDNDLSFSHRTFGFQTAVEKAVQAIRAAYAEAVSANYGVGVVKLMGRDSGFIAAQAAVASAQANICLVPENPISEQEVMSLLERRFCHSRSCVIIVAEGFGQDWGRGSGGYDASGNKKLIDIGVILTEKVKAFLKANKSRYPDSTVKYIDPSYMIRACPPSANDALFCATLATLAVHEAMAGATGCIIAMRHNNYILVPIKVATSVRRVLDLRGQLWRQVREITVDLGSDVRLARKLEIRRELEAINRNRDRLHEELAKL
How it was run: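 Recombinant enzyme; ADP formed by PFK detected with modified luciferase (ADP-Glo) luminescent end-point in 1536-well format.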

[2] = Half life in mouse liver microsomes; assay type: ADME, Microsome
[3] = target: T2, ATP-dependent 6-phosphofructokinase (Trypanosoma brucei) (UniProt O15648); assay: Inhibition of Trypanosoma brucei PFK-mediated ADP production using ATP/fructose-6-phosphate as substrate at 57 uM by luciferase based luminescence assay
T2 sequence (whole entry): T1 sequence (O15648 whole entry)
How it was run: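 Recombinant T. brucei PFK; ADP formed by the enzyme is converted to a luminescent signal by a modified luciferase ADP-Glo detection, read at end point.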

[4] = Cytotoxicity against human MRC5 cells assessed as intracellular ATP content after 72 hrs by Cell titer-Glo luminiscent assay; assay type: cell-based
[5] = tested on: Trypanosoma brucei brucei; assay: Antitrypanosomal activity against Trypanosoma brucei brucei Lister 427 assessed as cell viability after 72 hrs by alamar blue assay; assay type: functional; settings: for EC50: Lister 427, 72 h, read-out: ED50 (the source's name)
[6] = target: T3, ATP-dependent 6-phosphofructokinase (Trypanosoma cruzi) (UniProt Q4E657); assay: Inhibition of Trypanosoma cruzi PFK at 57 uM
T3 sequence (whole entry): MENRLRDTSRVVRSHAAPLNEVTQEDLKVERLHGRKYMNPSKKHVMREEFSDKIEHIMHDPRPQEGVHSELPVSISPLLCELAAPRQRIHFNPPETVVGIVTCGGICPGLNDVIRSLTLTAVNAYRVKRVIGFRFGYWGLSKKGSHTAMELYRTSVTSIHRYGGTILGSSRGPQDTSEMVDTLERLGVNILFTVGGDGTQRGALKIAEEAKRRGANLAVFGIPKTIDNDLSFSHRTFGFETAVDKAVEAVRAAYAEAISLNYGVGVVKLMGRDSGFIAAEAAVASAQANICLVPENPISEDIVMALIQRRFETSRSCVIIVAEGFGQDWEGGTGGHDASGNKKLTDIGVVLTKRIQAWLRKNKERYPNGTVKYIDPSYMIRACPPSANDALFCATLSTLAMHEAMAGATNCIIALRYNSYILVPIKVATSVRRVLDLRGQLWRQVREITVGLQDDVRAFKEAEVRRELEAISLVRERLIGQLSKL
How it was run: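 PFK activity is measured by coupling ADP production to ADP-Glo luciferase luminescence at end point. Percent inhibition is recorded at 57 μM, the highest concentration of the dose series, with at least 3 separate experiments averaged.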

[7] = Aqueous kinetic solubility of the compound; assay type: physicochemical; settings: buffer; read-out: Kinetic_solubility
[8] = target: T4, ATP-dependent 6-phosphofructokinase (Trypanosoma cruzi, UniProt Q4E657); assay: Inhibition of Trypanosoma cruzi PFK
T4 sequence (Q4E657 whole entry): T3 sequence (whole entry)

[9] = Half life in rat liver microsomes; assay type: ADME
[10] = target: T1, ATP-dependent 6-phosphofructokinase; assay: Mixed type inhibition Trypanosoma brucei PFK using ATP as substrate by Line-weaver Burk plot analysis
How it was run: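 Coupled biochemical PFK assay titrating ATP at several inhibitor levels (0, 1.5, 12.5, 50, 100 nM), F6P held saturating at 2 mM; initial velocities analysed by Lineweaver–Burk transformation, Ki from secondary plots.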

[11] = Metabolic stability in mouse plasma assessed as compound remaining after 2 hrs; assay type: ADME, cell-free; settings: read-out: Stability
[12] = target: T1, ATP-dependent 6-phosphofructokinase; assay: Competitive inhibition Trypanosoma brucei PFK using fructose-6-phosphate as substrate by Line-weaver Burk plot analysis
How it was run: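 Coupled biochemical PFK assay titrating F6P at several inhibitor levels (0, 1.5, 12.5, 50, 100 nM), ATP held saturating at 0.5 mM; initial velocities analysed by Lineweaver–Burk transformation, Ki from secondary plots.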

[13] = target: T5, ATP-dependent 6-phosphofructokinase, muscle type (Oryctolagus cuniculus) (UniProt P00511); assay: Inhibition of recombinant rabbit muscle PFK expressed in PFK-deficient Escherichia coli DF1020DE3 using ATP/fructose 6 phosphate as substrate at 1 uM; assay type: tissue-based; settings: Muscle tissue
T5 sequence (whole entry): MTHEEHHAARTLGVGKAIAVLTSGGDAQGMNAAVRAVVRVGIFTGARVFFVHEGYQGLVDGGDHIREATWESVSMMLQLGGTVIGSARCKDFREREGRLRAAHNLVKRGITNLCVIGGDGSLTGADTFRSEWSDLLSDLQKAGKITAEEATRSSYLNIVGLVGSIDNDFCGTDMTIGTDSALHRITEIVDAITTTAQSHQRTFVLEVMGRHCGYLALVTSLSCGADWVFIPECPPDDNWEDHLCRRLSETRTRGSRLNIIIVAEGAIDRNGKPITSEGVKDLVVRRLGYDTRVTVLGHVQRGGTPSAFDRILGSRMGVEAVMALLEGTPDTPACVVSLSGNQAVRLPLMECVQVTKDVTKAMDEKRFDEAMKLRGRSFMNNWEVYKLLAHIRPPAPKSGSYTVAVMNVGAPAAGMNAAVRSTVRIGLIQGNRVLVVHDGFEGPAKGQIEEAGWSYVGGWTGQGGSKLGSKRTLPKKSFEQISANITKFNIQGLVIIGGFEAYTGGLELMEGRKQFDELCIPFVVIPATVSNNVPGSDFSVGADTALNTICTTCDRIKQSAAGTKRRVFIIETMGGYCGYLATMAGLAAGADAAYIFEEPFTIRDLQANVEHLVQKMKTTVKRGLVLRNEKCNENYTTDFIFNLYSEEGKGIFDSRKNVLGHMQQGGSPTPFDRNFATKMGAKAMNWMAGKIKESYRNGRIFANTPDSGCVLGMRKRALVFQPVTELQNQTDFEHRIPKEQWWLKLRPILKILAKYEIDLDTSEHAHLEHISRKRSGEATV

[14] = Metabolic stability in human plasma assessed as compound remaining after 2 hrs; assay type: ADME, cell-free; settings: read-out: Stability
[15] = tested on: Trypanosoma brucei brucei; assay: Antitrypanosomal activity against Trypanosoma brucei brucei Lister 427 assessed as cell viability at 1.3 to 33.3 ug/ml after 72 hrs by alamar blue assay; assay type: functional, organism-based
[16] = Half life in human liver microsomes; assay type: ADME

SMILES | IC50 [1] [nM] | half-life [2] [h] | inhibition [3] [%] | CC50 at 72 h [4] [nM] | Activity [5] | EC50 [5] [nM] | inhibition [6] [%] | solubility kinetic [7] [µg/mL] | IC50 [8] [nM] | half-life [9] [h] | Ki [10] [nM] | remaining at 2 h [11] [%] | Ki [12] [nM] | inhibition [13] | remaining at 2 h [14] [%] | Activity [15] | half-life [16] [h]
Cc1cc(NS(=O)(=O)c2ccc(NC(=O)Cc3ccc(Cl)c(Cl)c3)cc2)no1 | 410 | 6.8 | > 80 | > 46000 | Dose-dependent effect | 26800 | > 80 | 23.3 (≈ 52.9 µM) | 230 | 0.162 |  |  |  |  |  |  | 
O=C(Cc1ccc(F)c(Cl)c1)Nc1ccc(S(=O)(=O)Nc2nncs2)cc1 | 15 |  | > 80 | > 46000 |  |  | > 80 | > 81 | 172 | > 0.5 | 240 | > 95 | 52 | inactive | > 95 | inactive | 
O=C(Cc1ccc(Cl)c(Cl)c1)Nc1ccc(S(=O)(=O)Nc2ccon2)cc1 | 370 | 3.85 | > 80 | > 46000 | Dose-dependent effect | 16300 | > 80 | > 81 | 130 | > 0.5 |  | > 95 |  |  | > 95 |  | 5.5
